The species named for data set [1] is Mus musculus. As to the kind of experiment: Ability to activate CBA/CaJ Mice spleen cells to proliferate in vitro by measuring new DNA synthesis in a [3H]thymidine incorporation assay at 0.01 mM. In kind it is functional. An outline of the steps:
(§1)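 Spleen cells from CBA/CaJ mice, 1 × 10^5 per 0.2 mL, cultured with compound for 48 h in total. [3H]thymidine (0.5 μCi/0.02 mL) was added after 24 h, then cells were harvested and uptake was counted in a β-counter. Results are CPM as mean ± SD of quadruplicate assays.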

Data set [2] is filed under the species Mus musculus. As to the kind of experiment: Ability to activate CBA/CaJ Mice spleen cells to proliferate in vitro by measuring new DNA synthesis in a [3H]thymidine incorporation assay at 0 mM. It counts as functional. An outline of the steps: as §1
The species named for data set [3] is Mus musculus. As to the kind of experiment: Ability to activate CBA/CaJ Mice spleen cells to proliferate in vitro by measuring new DNA synthesis in a [3H]thymidine incorporation assay at 0.05 mM. In kind it is functional. An outline of the steps: as §1
Background: Uptake of a labelled nucleoside into DNA is a usual measure of proliferation.

The species entered for data set [4] is Mus musculus. As to the kind of experiment: Ability to activate CBA/CaJ Mice spleen cells to proliferate in vitro by measuring new DNA synthesis in a [3H]thymidine incorporation assay at 0.20 mM. It counts as functional. The essentials: as §1
The species entered for data set [5] is Mus musculus. As to the kind of experiment: Ability to activate CBA/CaJ Mice spleen cells to proliferate in vitro by measuring new DNA synthesis in a [3H]thymidine incorporation assay at 0.40 mM. It counts as functional. The essentials: as §1
For data set [6], the system named is Semliki Forest virus. As to the kind of experiment: Effect against semliki forest virus infection in mice at an ip dose of 100 mg/kg; 6/12. In kind it is functional. The settings on record: route intraperitoneal. The essentials: (§2)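 Female Swiss Webster mice (about 20 g) received compound or placebo ip in aqueous 2% sodium bicarbonate as half-daily doses at -24 and -18 h before virus. […] Read-outs were survivors/total over 21 days and mean survival time of mice that died. Mice dying within a day or two of dosing were excluded. Significance was by two-tailed Fisher exact test.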

For data set [7], the system named is Semliki Forest virus. As to the kind of experiment: Effect against semliki forest virus infection in mice at an ip dose of 200 mg/kg; 9/12. It counts as functional. The following applies: route intraperitoneal. The essentials: as §2
The subject of data set [8] is Semliki Forest virus. As to the kind of experiment: Effect against semliki forest virus infection in mice at an ip dose of 100 mg/kg. It counts as functional. The following applies: route intraperitoneal. An outline of the steps:
as §2

The subject of data set [9] is Semliki Forest virus. As to the kind of experiment: Effect against semliki forest virus infection in mice at an ip dose of 200 mg/kg. The settings on record: route intraperitoneal. It counts as functional. The essentials: as §2
Data set [10] deals with YAC-1. As to the kind of experiment: (§3) In vivo effect on murine NK cell activity in isolated CBA/CaJ mice spleen cells and cytotoxicity measured against YAC-1 cells at a targetor ratio 100:1. It counts as organism-based. The settings on record: mouse. The essentials: (§4)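 Female CBA/CaJ mice aged 6–8 weeks, two per group, received 150 mg/kg ip in 2% aqueous sodium bicarbonate as 75 mg/kg bid for one day; the placebo was vehicle. After 24 h, spleen cells were pooled and tested against YAC-1 targets in a 4-h 51Cr-release assay, in triplicate, at the stated effector:target ratio.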

For data set [11], the system named is YAC-1. As to the kind of experiment: (§5) In vivo effect on murine NK cell activity in isolated CBA/CaJ mice spleen cells and cytotoxicity measured against YAC-1 cells at a targetor ratio 50:1. The settings on record: mouse. In kind it is organism-based. The essentials: as §4
Data set [12] deals with Mus musculus. As to the kind of experiment: Effect against semliki forest virus infection in mice at an ip dose of 100 mg/kg; 0/12. The settings on record: route intraperitoneal. In kind it is functional. An outline of the steps: as §2
The test system of data set [13] is Mus musculus. As to the kind of experiment: Effect against semliki forest virus infection in mice at an ip dose of 200 mg/kg; 2/11. In kind it is functional. The following applies: route intraperitoneal. An outline of the steps:
as §2

Data set [14] has as its system Mus musculus. As to the kind of experiment: Effect against semliki forest virus infection in mice at an ip dose of 100 mg/kg. It counts as functional. The following applies: route intraperitoneal. The essentials:
as §2

Data set [15] deals with Mus musculus. As to the kind of experiment: Effect against semliki forest virus infection in mice at an ip dose of 200 mg/kg. It counts as functional. The following applies: route intraperitoneal. The essentials: as §2
Data set [16] relates to YAC-1. As to the kind of experiment: In vivo effect on murine NK cell activity in isolated CBA/CaJ mice spleen cells and cytotoxicity measured against YAC-1 cells at a targetor ratio 100:1. It counts as functional, Mus musculus. The essentials:
as §4

In data set [17] the test system is YAC-1. As to the kind of experiment: In vivo effect on murine NK cell activity in isolated CBA/CaJ mice spleen cells and cytotoxicity measured against YAC-1 cells at a targetor ratio 50:1. In kind it is functional, Mus musculus. An outline of the steps: as §4
Data set [18] has as its system Mus musculus. As to the kind of experiment: Effect against semliki forest virus infection in mice at an ip dose of 100 mg/kg; 4/9. In kind it is functional. The settings on record: route intraperitoneal. The essentials:
as §2

Data set [19] concerns Mus musculus. As to the kind of experiment: Effect against semliki forest virus infection in mice at an ip dose of 200 mg/kg''; 11/11. In kind it is functional. The settings on record: route intraperitoneal. The essentials:
as §2

Data set [20] concerns Semliki Forest virus. As to the kind of experiment: Effect against semliki forest virus infection in mice at an ip dose of 200 mg/kg; 3/12. The settings on record: route intraperitoneal. In kind it is functional. The essentials:
as §2

Data set [21] deals with YAC-1. Described as §3. It counts as functional, Mus musculus. An outline of the steps: as §4
In data set [22] the test system is YAC-1. The description is as §5. It counts as functional, Mus musculus. An outline of the steps: as §4
The test system of data set [23] is Semliki Forest virus. As to the kind of experiment: Effect against semliki forest virus infection in mice at an ip dose of 100 mg/kg; 11/12. The following applies: route intraperitoneal. In kind it is functional. An outline of the steps:
as §2

For data set [24], the system named is Semliki Forest virus. As to the kind of experiment: Effect against semliki forest virus infection in mice at an ip dose of 200 mg/kg; 11/12. It counts as functional. The following applies: route intraperitoneal. An outline of the steps:
as §2

As for `Cn1c(=O)n(C2O[C@H](CO)[C@@H](O)[C@H]2O)c2nc(N)nc(O)c21` (stereo not given in full), the CPM in the data set filed under Mus musculus [1] amounted to 6012; in the data set filed under Mus musculus [2], 2000; in the data set listed under Mus musculus [3], 35980; in the data set listed under Mus musculus [4], 72000; in the data set listed under Mus musculus [5], 94100. Further, the Survivors in the data set with Semliki Forest virus [6] is on record as 50%; with Semliki Forest virus [7], 75%. Moreover, the figures for the Mean survival time in the data set with Semliki Forest virus [8] and in the data set on Semliki Forest virus [9] were 7.7 days and 6.3 days, respectively. For the same molecule, the Cytotoxicity amounted to 57.89% in the data set on YAC-1 [10] and 58.8% in the data set with YAC-1 [11].
With `Nc1nc2c(nc(Br)n2[C@@H]2O[C@H](CO)[C@@H](O)[C@H]2O)c(=O)[nH]1`, the CPM worked out at 4387 in the data set listed under Mus musculus [1]; 5204 in the data set filed under Mus musculus [2]; 4835 in the data set filed under Mus musculus [3]; 9199 in the data set listed under Mus musculus [4]; 16771 in the data set listed under Mus musculus [5]. Moreover, the Survivors was found to be 0% in the data set with Mus musculus [12] and 18% in the data set on Mus musculus [13]. Further, the figures for the Mean survival time with Mus musculus [14] and in the data set with Mus musculus [15] were 7.7 days and 7.1 days, respectively. Besides, the Cytotoxicity was 45.44% in the data set with YAC-1 [16] and 31.33% with YAC-1 [17].
Regarding `Nc1nc(O)c2sc(=S)n(C3O[C@H](CO)[C@@H](O)[C@H]3O)c2n1` (stereo not given in full), the CPM turned out to be 4230 in the data set filed under Mus musculus [1]; 3111 in the data set listed under Mus musculus [2]; 15711 in the data set listed under Mus musculus [3]; 43779 in the data set filed under Mus musculus [4]; 53493 in the data set listed under Mus musculus [5]. The Survivors with Mus musculus [18] was found to be 44%; in the data set on Mus musculus [19], 100%. Moreover, the values for the Mean survival time with Mus musculus [14] and in the data set on Mus musculus [15] were 7 days and above 21 days, respectively. For the same molecule, the Cytotoxicity with YAC-1 [16] came to 41.38%; in the data set with YAC-1 [17], 28.89%.
`Nc1nc(O)c2nc(S)n([C@@H]3O[C@H](CO)[C@@H](O)[C@H]3O)c2n1`: the CPM in the data set filed under Mus musculus [1] stood at 3911; in the data set filed under Mus musculus [2] it was 3633; in the data set filed under Mus musculus [3], 5372; in the data set filed under Mus musculus [4] it was 23092; in the data set filed under Mus musculus [5], 40690. The Survivors in the data set on Semliki Forest virus [6] is given as 50%; with Semliki Forest virus [20] it was 25%. Also, the results for the Mean survival time with Semliki Forest virus [8] and in the data set on Semliki Forest virus [9] were 8 days and 7.5 days, respectively. Besides, the “% cytotoxicity” value in the data set with YAC-1 [21] is 61.33%; with YAC-1 [22], 43.53%.
With `Nc1nc2c(sc(=O)n2[C@@H]2O[C@H](CO)[C@@H](O)[C@H]2O)c(=O)[nH]1` [ISATORIBINE], the CPM in the data set listed under Mus musculus [1] turned out to be 12000; in the data set listed under Mus musculus [2] it was 2000; in the data set filed under Mus musculus [3], 54150; in the data set listed under Mus musculus [4], 96680; in the data set filed under Mus musculus [5], 107000. The Mean survival time with Semliki Forest virus [8] worked out at 8 days; in the data set with Semliki Forest virus [9], 6 days. Moreover, the Survivors in the data set with Semliki Forest virus [23] and in the data set with Semliki Forest virus [24] was 92% each time. Besides, the Cytotoxicity in the data set on YAC-1 [10] worked out at 67.8%; with YAC-1 [11] it was 74.8%.

The record behind these values is ChEMBL document CHEMBL1125125, “Thiazolo[4,5-d]pyrimidine nucleosides. The synthesis of certain 3-beta-D-ribofuranosylthiazolo[4,5-d]pyrimidines as potential immunotherapeutic agents” (J Med Chem, 1990).
